Data: ChEMBL document CHEMBL4382268, “Glycyrrhetinic acid derivatives containing aminophosphonate ester species as multidrug resistance reversers that block the NF-κB pathway and cell proliferation” (Bioorg Med Chem Lett, 2018)
The source made the active and inactive calls. No cut-off for these calls is given here.

Columns and labels:
A549 [1] = experiment: Cell cycle arrest in human A549 cells assessed as accumulation at S phase at 10 uM after 24 hrs by propidium iodide staining based flow cytometry (reference value: 38.76%); assay type: functional
A549 [2] = experiment: Cell cycle arrest in human A549 cells assessed as accumulation at S phase at 20 uM after 24 hrs by propidium iodide staining based flow cytometry (reference value: 38.76%); assay type: functional
A549 [3] = experiment: Induction of apoptosis in human A549 cells assessed as viable cells at 5 uM after 24 hrs by annexin V-FITC/propidium iodide staining-based flow cytometry analysis (reference value: 96.0%); assay type: functional; details: A549, 24 h, read-out: Activity
Procedure, shortened: (§1)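 A549 cells treated at 5, 10 and 20 µM for 24 h, then harvested and stained with Annexin V-FITC and PI. Flow cytometry quadrants: Q1 necrotic, Q2 late apoptotic/necrotic, Q3 early apoptotic, Q4 living. Performed three times.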

A549 [4] = experiment: Induction of apoptosis in human A549 cells assessed as necrotic apoptotic cells at 5 uM after 24 hrs by annexin V-FITC/propidium iodide staining-based flow cytometry analysis (reference value: 0.520%); assay type: functional; procedure, shortened: as §1
A549 [5] = experiment: Cell cycle arrest in human A549 cells assessed as accumulation at G1 phase at 5 uM after 24 hrs by propidium iodide staining based flow cytometry (reference value: 47.0%); assay type: functional
A549 [6] = experiment: Induction of apoptosis in human A549 cells assessed as viable cells at 10 uM after 24 hrs by annexin V-FITC/propidium iodide staining-based flow cytometry analysis (reference value: 96.0%); assay type: functional; details: A549, 24 h, read-out: Activity; procedure, shortened: as §1
A549 [7] = experiment: Induction of apoptosis in human A549 cells assessed as necrotic apoptotic cells at 10 uM after 24 hrs by annexin V-FITC/propidium iodide staining-based flow cytometry analysis (reference value: 0.520%); assay type: functional; procedure, shortened: as §1
A549 [8] = experiment: Induction of apoptosis in human A549 cells assessed as late apoptotic cells at 5 uM after 24 hrs by annexin V-FITC/propidium iodide staining-based flow cytometry analysis (reference value: 2.20%); assay type: functional; procedure, shortened: as §1
A549 [9] = experiment: Induction of mitochondrial membrane potential loss in human A549 cells at 5 to 20 uM after 24 hrs by JC-1 staining-based fluorescence microscopic analysis; assay type: functional, cell-based
Procedure, shortened: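 A549 cells treated at 5, 10 and 20 µM for 24 h, then loaded with JC-1 probe for 30 min. Red J-aggregate and green J-monomer fluorescence viewed by fluorescence microscopy. Three experiments.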

A549 [10] = experiment: Induction of apoptosis in human A549 cells assessed as necrotic apoptotic cells at 20 uM after 24 hrs by annexin V-FITC/propidium iodide staining-based flow cytometry analysis (reference value: 0.520%); assay type: functional; procedure, shortened: as §1
A549 [11] = experiment: Cell cycle arrest in human A549 cells assessed as accumulation at G1 phase at 10 uM after 24 hrs by propidium iodide staining based flow cytometry (reference value: 47.0%); assay type: functional

CCOP(=O)(OCC)C(Nc1ccc(CC(=O)NCCCCNC(=O)[C@@]2(C)CC[C@]3(C)CC[C@]4(C)C(=CC(=O)[C@@H]5[C@@]6(C)CC[C@H](OC(C)=O)C(C)(C)[C@@H]6CC[C@]54C)[C@@H]3C2)cc1)c1ccc(F)cc1 (stereo partly specified)
Activity (A549 [1]): 43.6%
Activity (A549 [2]): 54.32%
viability at 5 µM (A549 [3]): 86.4%
Activity (A549 [4]): 0.09%
Activity (A549 [5]): 59.91%
viability at 10 µM (A549 [6]): 57.9%
Activity (A549 [7]): 0.386%
Activity (A549 [8]): 11.6%
Activity (A549 [9]): Active
Activity (A549 [10]): 0.509%
Activity (A549 [11]): 46.5%
